The source of these data is ChEMBL document CHEMBL4382192, “Discovery of a potent dual ALK and EGFR T790M inhibitor” (Eur J Med Chem, 2017).

Molecules are shown by their SMILES.

The test system of data set [1] is Phosphatidylinositol 4,5-bisphosphate 3-kinase catalytic subunit alpha isoform (Homo sapiens), P42336 [M1043I]. In words: Binding affinity to human partial length PIK3CA M1043I mutant (R108 to N1068 residues) expressed in mammalian expression system assessed as residual binding level at 1 uM by Kinomescan method relative to control.
Data set [2] deals with Mast/stem cell growth factor receptor Kit (Homo sapiens), P10721 [D816V]. Briefly: Binding affinity to human partial length KIT D816V mutant (I571 to D952 residues) expressed in bacterial expression system assessed as residual binding level at 1 uM by Kinomescan method relative to control. In short, it runs like this:
(§1)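 Kinome-wide selectivity panel run by the KINOMEscan method, with the test compound at a single concentration of 1 μM. Wild-type and mutant kinases were profiled in the same screen.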

Data set [3] deals with Casein kinase I isoform gamma-1 (Homo sapiens) (UniProt Q9HCP0). Briefly: Binding affinity to wild-type human partial length CSNK1G1 (T15 to S353 residues) expressed in bacterial expression system assessed as residual binding level at 1 uM by Kinomescan method relative to control.
Data set [4] deals with Mitogen-activated protein kinase 13 (Homo sapiens) (UniProt O15264). In words: Binding affinity to wild-type human full length p38-delta (M1 to L365 residues) expressed in bacterial expression system assessed as residual binding level at 1 uM by Kinomescan method relative to control.
For data set [5], the target named is Interferon-induced, double-stranded RNA-activated protein kinase (Homo sapiens) (UniProt P19525). Briefly: Binding affinity to wild-type human partial length PRKR (F247 to C551 residues) expressed in bacterial expression system assessed as residual binding level at 1 uM by Kinomescan method relative to control.
For another data set, the target named is CYP3A4 (Homo sapiens, UniProt P08684). Briefly: Residual activity of CYP3A4 in human liver microsomes at 10 uM using midazolam 1-hydroxylase as substrate preincubated for 5 mins followed by NADPH addition measured after 15 mins by LC/MS/MS analysis relative to control. The note with it: probe midazolam (1-hydroxylation).
Data set [6] has as its target Mitogen-activated protein kinase 11 (Homo sapiens) (UniProt Q15759). In words: Binding affinity to wild-type human full length p38-beta (M1 to Q364 residues) expressed in bacterial expression system assessed as residual binding level at 1 uM by Kinomescan method relative to control.
Data set [7] has as its target Tyrosine-protein kinase JAK2 (Homo sapiens) (UniProt O60674). Briefly: Binding affinity to wild-type human partial length JAK2 JH1 catalytic domain (A829 to G1132 residues) expressed in mammalian expression system assessed as residual binding level at 1 uM by Kinomescan method relative to control.
Data set [8] concerns the target Serine/threonine-protein kinase PAK 3 (Homo sapiens) (UniProt O75914). Briefly: Binding affinity to wild-type human full length PAK3 (M1 to R544 residues) expressed in bacterial expression system assessed as residual binding level at 1 uM by Kinomescan method relative to control. A digest of the protocol: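 Single-point kinome-wide KINOMEscan binding panel, test compound at 1 μM, run by the provider's standard protocol.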

The target in data set [9] is Serine/threonine-protein kinase PAK 5 (Homo sapiens) (UniProt Q9P286). Briefly: Binding affinity to wild-type human partial length PAK7 (Y400 to H719 residues) expressed in bacterial expression system assessed as residual binding level at 1 uM by Kinomescan method relative to control.
For data set [10], the target named is Serine/threonine-protein kinase 25 (Homo sapiens) (UniProt O00506). Briefly: Binding affinity to wild-type human partial length YSK1 (V14 to H295 residues) expressed in bacterial expression system assessed as residual binding level at 1 uM by Kinomescan method relative to control.
Data set [11] deals with Serine/threonine-protein kinase TAO1 (Homo sapiens) (UniProt Q7L7X3). Briefly: Binding affinity to wild-type human partial length TAOK1 (M1 to A320 residues) expressed in mammalian expression system assessed as residual binding level at 1 uM by Kinomescan method relative to control.
For data set [12], the target named is Mitogen-activated protein kinase kinase kinase 6 (Homo sapiens) (UniProt O95382). Briefly: Binding affinity to wild-type human partial length ASK2 (M278 to R972 residues) expressed in mammalian expression system assessed as residual binding level at 1 uM by Kinomescan method relative to control.
The target in data set [13] is Cyclin-dependent kinase 8 (Homo sapiens) (UniProt P49336). In words: Binding affinity to wild-type human partial length CDK8 (M1 to T360 residues) expressed in bacterial expression system assessed as residual binding level at 1 uM by Kinomescan method relative to control.
Data set [14] has as its target Rho-associated protein kinase 1 (Homo sapiens) (UniProt Q13464). In words: Binding affinity to wild-type human partial length ROCK1 (M1 to R415 residues) expressed in mammalian expression system assessed as residual binding level at 1 uM by Kinomescan method relative to control.
Data set [15] deals with Serine/threonine-protein kinase PAK 6 (Homo sapiens) (UniProt Q9NQU5). Briefly: Binding affinity to wild-type human partial length PAK6 (N298 to C681 residues) expressed in bacterial expression system assessed as residual binding level at 1 uM by Kinomescan method relative to control.
The subject of data set [16] is Tyrosine-protein kinase ABL1 (Homo sapiens), P00519 [H396P]. In words: Binding affinity to human non-phosphorylated ABL1 H396P mutant (S229 to K512 residues) expressed in mammalian expression system assessed as residual binding level at 1 uM by Kinomescan method relative to control. In short, it runs like this: as §1
Data set [17] in a line: AUClast in mouse at 10 mg/kg, po. The arrangement: dose 10 mg/kg, time 0 - last, route oral. The note with it: in vivo. It is filed as ADME, organism-based.
Data set [18] deals with Casein kinase II subunit alpha' (Homo sapiens) (UniProt P19784). Briefly: Binding affinity to wild-type human full length CSNK2A2 (M1 to R350 residues) expressed in mammalian expression system assessed as residual binding level at 1 uM by Kinomescan method relative to control.
For data set [19], the target named is Fibroblast growth factor receptor 3 (Homo sapiens) (UniProt P22607). Briefly: Binding affinity to wild-type human partial length FGFR3 (R442 to S771 residues) expressed in bacterial expression system assessed as residual binding level at 1 uM by Kinomescan method relative to control.
The target in data set [20] is Homeodomain-interacting protein kinase 2 (Homo sapiens) (UniProt Q9H2X6). Briefly: Binding affinity to wild-type human partial length HIPK2 (M153 to S564 residues) expressed in mammalian expression system assessed as residual binding level at 1 uM by Kinomescan method relative to control.
Data set [21] deals with Serine/threonine-protein kinase 32C (Homo sapiens) (UniProt Q86UX6). In words: Binding affinity to wild-type human partial length YANK3 (M68 to G486 residues) expressed in bacterial expression system assessed as residual binding level at 1 uM by Kinomescan method relative to control.
Data set [22] concerns the target Leukocyte tyrosine kinase receptor (Homo sapiens) (UniProt P29376). Briefly: Binding affinity to wild-type human partial length LTK (P422 to S744 residues) expressed in bacterial expression system assessed as residual binding level at 1 uM by Kinomescan method relative to control.
Data set [23] deals with Proto-oncogene tyrosine-protein kinase receptor Ret (Homo sapiens) (UniProt P07949). Briefly: Binding affinity to wild-type human partial length RET (E713 to D1014 residues) expressed in bacterial expression system assessed as residual binding level at 1 uM by Kinomescan method relative to control.

`C=CC(=O)Nc1cc(Nc2ncc(Cl)c(Nc3ccccc3S(=O)(=O)C(C)C)n2)c(OC)cc1N(C)CCN(C)C`: the Activity amounted to 84% in [1]; 26% in [2]; 74% in data set [3]; 100% in [4]; 66% in data set [5]; 96% in [6]. For the same molecule, the Activity stood at 5.7% in data set [7]; 23% in data set [8]; 79% in data set [9]; 81% in [10]; 0.45% in data set [11]; 21% in [12]. The Activity in [13] is 90%; in data set [14], 46%; in [15], 96%; in data set [16], 2.3%; in data set [18], 100%; in data set [19], 19%. In addition, the Activity in data set [20] was found to be 94%; in data set [21], 13%; in [22] it was 0%; in data set [23] it was 13%. At CYP3A4, this molecule displayed an Activity at […], 10 µM of 44%. This molecule had an exposure AUC(0-t) in data set [17] of 1550 ng·h/mL.
